Measured values published in ChEMBL document CHEMBL1124493, “Synthesis and tumor uptake of 5-82Br- and 5-131I-labeled 5-halo-1-(2-fluoro-2-deoxy-beta-D-ribofuranosyl)uracils” (J Med Chem, 1989).

Key:
[1] = tested on: Mus musculus; experiment: Biodistribution of intravenously injected [131I]-labeled compound in muscle of BDF1 female mice bearing subcutaneous Lewis lung carcinoma after 0.5 hours; assay type: ADME, organism-based, Muscle tissue; details: in vivo, iv
In short: (§1)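 Female BDF1 mice bearing subcutaneous Lewis lung carcinoma received a single intravenous dose of 0.5-1.8 μg of the 131I-labeled nucleoside (55-110 kBq). They were sacrificed at set times, and tissues were weighed wet and γ-counted. Activity is expressed as percent of injected dose per gram of wet tissue, given as mean ± standard deviation for six animals.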

[2] = tested on: Mus musculus; experiment: Biodistribution of intravenously injected [131I]-labeled compound in tumor of BDF1 female mice bearing subcutaneous Lewis lung carcinoma after 24 hours; assay type: ADME, organism-based; details: in vivo, iv
In short: (§2)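 Female BDF1 mice with subcutaneous Lewis lung carcinoma given i.v. 0.5-1.8 μg of 131I-labeled nucleoside (55-110 kBq). Killed at set times. Tissues weighed wet and γ-counted. Radioactivity expressed as percent injected dose per gram wet tissue, mean ± SD of six animals.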

[3] = tested on: Mus musculus; experiment: Biodistribution of intravenously injected [131I]-labeled compound in tumor of BDF1 female mice bearing subcutaneous Lewis lung carcinoma after 4 hr; assay type: ADME, organism-based; details: in vivo, iv; in short: as §2
[4] = tested on: Mus musculus; experiment: Biodistribution of intravenously injected [131I]-labeled compound in lung of BDF1 female mice bearing subcutaneous Lewis lung carcinoma after 0.25 hours; assay type: ADME, organism-based; details: in vivo, iv; in short: as §1
[5] = tested on: Mus musculus; experiment: Biodistribution of intravenously injected [131I]-labeled compound in stomach of BDF1 female mice bearing subcutaneous Lewis lung carcinoma after 1 hours; assay type: ADME, organism-based; details: in vivo, iv; in short: as §2
[6] = tested on: Mus musculus; experiment: Biodistribution of intravenously injected [131I]-labeled compound in lung of BDF1 female mice bearing subcutaneous Lewis lung carcinoma after 4 hours; assay type: ADME, organism-based; details: in vivo, iv; in short: as §1
[7] = tested on: Mus musculus; experiment: Biodistribution of intravenously injected [131I]-labeled compound in heart of BDF1 female mice bearing subcutaneous Lewis lung carcinoma after 0.25 hours; assay type: ADME, organism-based; details: in vivo, iv; in short: as §1
[8] = tested on: Mus musculus; experiment: Biodistribution of intravenously injected [131I]-labeled compound in skin of BDF1 female mice bearing subcutaneous Lewis lung carcinoma after 0.25 hours; assay type: ADME, organism-based, Zone of skin; details: in vivo, iv; in short: as §2
[9] = tested on: Mus musculus; experiment: Biodistribution of intravenously injected [131I]-labeled compound in blood of BDF1 female mice bearing subcutaneous Lewis lung carcinoma after 0.25 hours; assay type: ADME, organism-based; details: in vivo, iv; in short: as §1
[10] = tested on: Mus musculus; experiment: Biodistribution of intravenously injected [131I]-labeled compound in gut of BDF1 female mice bearing subcutaneous Lewis lung carcinoma after 24 hours; assay type: ADME, organism-based; details: in vivo, iv; in short: as §1
[11] = tested on: Mus musculus; experiment: Biodistribution of intravenously injected [131I]-labeled compound in spleen of BDF1 female mice bearing subcutaneous Lewis lung carcinoma after 1 hours; assay type: ADME, organism-based; details: in vivo, iv; in short: as §2
[12] = tested on: Mus musculus; experiment: Biodistribution of intravenously injected [131I]-labeled compound in lung of BDF1 female mice bearing subcutaneous Lewis lung carcinoma after 2 hours; assay type: ADME, organism-based; details: in vivo, iv; in short: as §1
[13] = tested on: Mus musculus; experiment: Biodistribution of intravenously injected [131I]-labeled compound in blood of BDF1 female mice bearing subcutaneous Lewis lung carcinoma after 24 hours; assay type: ADME, organism-based; details: in vivo, iv; in short: as §1
[14] = tested on: Mus musculus; experiment: Biodistribution of intravenously injected [131I]-labeled compound in muscle of BDF1 female mice bearing subcutaneous Lewis lung carcinoma after 4 hours; assay type: ADME, organism-based, Muscle tissue; details: in vivo, iv; in short: as §2
[15] = tested on: Mus musculus; experiment: Biodistribution of intravenously injected [131I]-labeled compound in gut of BDF1 female mice bearing subcutaneous Lewis lung carcinoma after 0.25 hours; assay type: ADME, organism-based; details: in vivo, iv; in short: as §1
[16] = tested on: Mus musculus; experiment: Biodistribution of intravenously injected [131I]-labeled compound in stomach of BDF1 female mice bearing subcutaneous Lewis lung carcinoma after 24 hours; assay type: ADME, organism-based; details: in vivo, iv; in short: as §2
[17] = tested on: Mus musculus; experiment: Biodistribution of intravenously injected [131I]-labeled compound in tumor of BDF1 female mice bearing subcutaneous Lewis lung carcinoma after 2 hours; assay type: ADME, organism-based; details: in vivo, iv; in short: as §2
[18] = tested on: Mus musculus; experiment: Biodistribution of intravenously injected [82Br]-labeled compound in bone of BDF1 female mice bearing subcutaneous Lewis lung carcinoma after 1 hours; assay type: ADME, organism-based, Bone element; details: in vivo, iv
In short: (§3)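 82Br-labeled nucleoside given intravenously to female BDF1 mice bearing subcutaneous Lewis lung carcinoma, at 47-130 μg carrying 20-60 kBq. Mice sacrificed at each time point. Wet-weighed tissues γ-counted. Values are percent injected dose per gram wet tissue, mean ± SD, n = 6.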

[19] = tested on: Mus musculus; experiment: Biodistribution of intravenously injected [82Br]-labeled compound in lung of BDF1 female mice bearing subcutaneous Lewis lung carcinoma after 1 hours; assay type: ADME, organism-based; details: in vivo, iv
In short: (§4)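 Female BDF1 mice with subcutaneous Lewis lung carcinoma given an iv injection of [82Br]-labelled nucleoside, 47-130 μg carrying 20-60 kBq 82Br. Tissues were excised, weighed wet and γ-counted. Values are percent injected dose per gram of wet tissue, mean ± standard deviation of six animals, with organ-to-tumour ratios derived.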

[20] = tested on: Mus musculus; experiment: Biodistribution of intravenously injected [82Br]-labeled compound in kidney of BDF1 female mice bearing subcutaneous Lewis lung carcinoma after 2 hours; assay type: ADME, organism-based; details: in vivo, iv; in short: as §4
[21] = tested on: Mus musculus; experiment: Biodistribution of intravenously injected [82Br]-labeled compound in stomach of BDF1 female mice bearing subcutaneous Lewis lung carcinoma after 4 hours; assay type: ADME, organism-based; details: in vivo, iv
[22] = tested on: Mus musculus; experiment: Biodistribution of intravenously injected [82Br]-labeled compound in skin of BDF1 female mice bearing subcutaneous Lewis lung carcinoma after 1 hours; assay type: ADME, organism-based, Zone of skin; details: in vivo, iv; in short: as §4
[23] = tested on: Mus musculus; experiment: Biodistribution of intravenously injected [82Br]-labeled compound in tumor of BDF1 female mice bearing subcutaneous Lewis lung carcinoma after 0.25 hours; assay type: ADME, organism-based; details: in vivo, iv
[24] = tested on: Mus musculus; experiment: Biodistribution of intravenously injected [82Br]-labeled compound in heart of BDF1 female mice bearing subcutaneous Lewis lung carcinoma after 0.25 hours; assay type: ADME, organism-based; details: in vivo, iv; in short: as §4
[25] = tested on: Mus musculus; experiment: Biodistribution of intravenously injected [82Br]-labeled compound in gut of BDF1 female mice bearing subcutaneous Lewis lung carcinoma after 24 hours; assay type: ADME, organism-based; details: in vivo, iv; in short: as §4
[26] = tested on: Mus musculus; experiment: Biodistribution of intravenously injected [82Br]-labeled compound in blood of BDF1 female mice bearing subcutaneous Lewis lung carcinoma after 24 hours; assay type: ADME, organism-based; details: in vivo, iv; in short: as §3
[27] = tested on: Mus musculus; experiment: Biodistribution of intravenously injected [82Br]-labeled compound in kidney of BDF1 female mice bearing subcutaneous Lewis lung carcinoma after 0.25 hours; assay type: ADME, organism-based; details: in vivo, iv; in short: as §4
[28] = tested on: Mus musculus; experiment: Biodistribution of intravenously injected [82Br]-labeled compound in heart of BDF1 female mice bearing subcutaneous Lewis lung carcinoma after 8 hours; assay type: ADME, organism-based; details: in vivo, iv; in short: as §4
[29] = tested on: Mus musculus; experiment: Biodistribution of intravenously injected [82Br]-labeled compound in muscle of BDF1 female mice bearing subcutaneous Lewis lung carcinoma after 0.5 hours; assay type: ADME, organism-based, Muscle tissue; details: in vivo, iv; in short: as §4
[30] = tested on: Mus musculus; experiment: Biodistribution of intravenously injected [82Br]-labeled compound in gut of BDF1 female mice bearing subcutaneous Lewis lung carcinoma after 1 hours; assay type: ADME, organism-based; details: in vivo, iv; in short: as §3
[31] = tested on: Mus musculus; experiment: Biodistribution of intravenously injected [82Br]-labeled compound in gut of BDF1 female mice bearing subcutaneous Lewis lung carcinoma after 4 hours; assay type: ADME, organism-based; details: in vivo, iv; in short: as §4
[32] = tested on: Mus musculus; experiment: Biodistribution of intravenously injected [82Br]-labeled compound in blood of BDF1 female mice bearing subcutaneous Lewis lung carcinoma after 2 hours; assay type: ADME, organism-based; details: in vivo, iv; in short: as §3
[33] = tested on: Mus musculus; experiment: Biodistribution of intravenously injected [82Br]-labeled compound in lung of BDF1 female mice bearing subcutaneous Lewis lung carcinoma after 0.5 hours; assay type: ADME, organism-based; details: in vivo, iv; in short: as §4
[34] = tested on: Mus musculus; experiment: Biodistribution of intravenously injected [82Br]-labeled compound in stomach of BDF1 female mice bearing subcutaneous Lewis lung carcinoma after 0.25 hours; assay type: ADME, organism-based; details: in vivo, iv
[35] = tested on: Mus musculus; experiment: Biodistribution of intravenously injected [82Br]-labeled compound in skin of BDF1 female mice bearing subcutaneous Lewis lung carcinoma after 0.50 hours; assay type: ADME, organism-based, Zone of skin; details: in vivo, iv, 0.5 h; in short: as §4
[36] = tested on: Mus musculus; experiment: Biodistribution of intravenously injected [82Br]-labeled compound in lung of BDF1 female mice bearing subcutaneous Lewis lung carcinoma after 8 hours; assay type: ADME, organism-based; details: in vivo, iv; in short: as §4
[37] = tested on: Mus musculus; experiment: Biodistribution of intravenously injected [82Br]-labeled compound in liver of BDF1 female mice bearing subcutaneous Lewis lung carcinoma after 0.25 hours; assay type: ADME, organism-based; details: in vivo, iv; in short: as §4
[38] = tested on: Mus musculus; experiment: Biodistribution of intravenously injected [82Br]-labeled compound in bone of BDF1 female mice bearing subcutaneous Lewis lung carcinoma after 0.5 hours; assay type: ADME, organism-based, Bone element; details: in vivo, iv; in short: as §3

O=c1[nH]c(=O)n([C@@H]2O[C@H](CO)[C@@H](O)[C@H]2F)cc1I
Injected dose/g [1]: 2%
Injected dose/g [2]: 0.08%
Injected dose/g [3]: 3.3%
Injected dose/g [4]: 7.9%
Injected dose/g [5]: 4.5%
Injected dose/g [6]: 4.5%
Injected dose/g [7]: 7%
Injected dose/g [8]: 5.2%
Injected dose/g [9]: 19%
Injected dose/g [10]: 0.07%
Injected dose/g [11]: 2.5%
Injected dose/g [12]: 5.1%
Injected dose/g [13]: 0.16%
Injected dose/g [14]: 1.3%
Injected dose/g [15]: 3.1%
Injected dose/g [16]: 0.21%
Injected dose/g [17]: 3.8%

O=c1[nH]c(=O)n([C@H]2O[C@@H](CO)[C@H](O)[C@H]2F)cc1Br
Injected dose/g [18]: 0.26%
Injected dose/g [19]: 0.52%
Injected dose/g [20]: 0.71%
Injected dose/g [21]: 0.4%
Injected dose/g [22]: 0.45%
Injected dose/g [23]: 1.39%
Injected dose/g [24]: 1.61%
Injected dose/g [25]: 0.22%
Injected dose/g [26]: 0.51%
Injected dose/g [27]: 7.69%
Injected dose/g [28]: 0.45%
Injected dose/g [29]: 0.4%
Injected dose/g [30]: 0.42%
Injected dose/g [31]: 0.28%
Injected dose/g [32]: 0.79%
Injected dose/g [33]: 0.91%
Injected dose/g [34]: 1.29%
Injected dose/g [35]: 0.72%
Injected dose/g [36]: 0.46%
Injected dose/g [37]: 1.45%
Injected dose/g [38]: 0.3%
